Counter-ions that a name gives are not always drawn.
Experiments:
Cavia porcellus = species: Cavia porcellus; assay: Selectivity kappa/delta
[1] = target: Opioid receptor (mu and kappa) (Cavia porcellus) (UniProt P41144+P97266); assay: Selectivity kappa/mu; type: protein assay
Mu-type opioid receptor = Mu-type opioid receptor (Cavia porcellus, UniProt P97266); assay: Binding affinity towards Opioid receptor mu 1 by displacing the radioligand [3H]DAMGO from guinea pig brain membrane
Outline: (§1)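 Guinea pig brain membranes (homogenised, preincubated 37 °C 30 min, washed), 500 µg protein, with 12 concentrations of compound in 50 mM Tris-HCl pH 7.5 at 25 °C for 60 min. Nonspecific binding defined with 1 µM naloxone. Glass-fibre filtration, with PEI-soaked filters for kappa. IC50 by log-probit fit; three experiments in triplicate, mean ± SEM.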

[2] = target: Kappa-type opioid receptor (Cavia porcellus, UniProt P41144); assay: Binding affinity towards Opioid receptor kappa 1 by displacing the radioligand [3H]U-69593 from guinea pig brain membrane; outline: as §1
Kappa-type opioid receptor, sequence (P41144 whole entry): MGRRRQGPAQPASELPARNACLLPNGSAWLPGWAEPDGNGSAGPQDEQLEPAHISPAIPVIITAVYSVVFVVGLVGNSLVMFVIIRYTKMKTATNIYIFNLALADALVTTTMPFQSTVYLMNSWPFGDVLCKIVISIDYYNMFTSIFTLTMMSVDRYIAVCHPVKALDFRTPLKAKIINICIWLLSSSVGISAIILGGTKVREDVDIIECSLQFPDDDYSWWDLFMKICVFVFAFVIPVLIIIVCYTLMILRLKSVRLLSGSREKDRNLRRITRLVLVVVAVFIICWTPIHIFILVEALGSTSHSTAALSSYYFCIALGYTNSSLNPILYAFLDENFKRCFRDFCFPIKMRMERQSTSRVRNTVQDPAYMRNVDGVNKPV

[3] = Binding affinity towards Opioid receptor delta 1 by displacing the radioligand [3H]naltrindole from guinea pig brain membrane

Opioid receptor (mu and kappa) (Cavia porcellus), sequence (P41144 whole entry, looked up): as the sequence (P41144 whole entry) above
Opioid receptor (mu and kappa) (Cavia porcellus), sequence (P97266 whole entry, looked up): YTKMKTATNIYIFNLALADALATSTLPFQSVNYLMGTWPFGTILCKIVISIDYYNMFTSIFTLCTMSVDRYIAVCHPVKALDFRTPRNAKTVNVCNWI
Mu-type opioid receptor, sequence (P97266 whole entry): as the sequence (P97266 whole entry, looked up) above

SMILES	Selectivity (Cavia porcellus)	Selectivity [1]	Ki (Mu-type opioid receptor) [nM]	Ki [2] [nM]	Ki [3] [nM]
Oc1ccc2c(c1)[C@@]13CCCCC1[C@@H](C2)N(C[C@@H]1CCCO1)CC3 (some centres not stated)	2	0.066	0.01	0.15	
C[C@H]1C2C(=O)c3ccc(O)cc3[C@@]1(C)CCN2CC1CCCO1 (some centres not stated)				720	
O=C1c2ccc(O)cc2C23CCCCC2C1N(CC1CC1)CC3 (single isomer, unassigned; (-))	6	1	240	24	
O=C1c2ccc(O)cc2C23CCCCC2C1N(CC1CCCO1)CC3 (single isomer, unassigned; (-))	6	2	0.38	0.18	
Oc1ccc2c(c1)[C@@]13CCCC[C@H]1[C@@H](C2)N(CC1CCC1)CC3 [BUTORPHAN]				0.073	
C[C@H]1[C@H]2Cc3ccc(O)cc3[C@]1(C)CCN2CC1CC1 [CYCLAZOCINE]				0.052	
Oc1ccc2c(c1)[C@@]13CCCC[C@H]1[C@@H](C2)N(CC1CC1)CC3 [CYCLORPHAN]				0.053	
CC[C@@]12CCN(CC3CC3)C(C(=O)c3ccc(O)cc31)[C@@H]2C [ETHYLKETOCYCLAZOCINE]			0.78		3.4
CN1CC[C@]23CCCC[C@H]2[C@H]1Cc1ccc(O)cc13 [LEVORPHANOL HYDROCHLORIDE]	[…]	[…]	[…]	2.3	
